From ChEMBL document CHEMBL1681633, “Design, synthesis, and in vitro characterization of novel hybrid peptidomimetic inhibitors of STAT3 protein” (Bioorg Med Chem, 2011)
The source made the active and inactive calls. The rule behind the calls is not given here.

Legend:
[1] = target: T1, Signal transducer and activator of transcription 3 (Mus musculus, UniProt P42227); assay: Displacement of 5-carboxyfluorescein-GpYLPQTV-NH2 from mouse recombinant His-tagged STAT3-SH2 domain expressed in Escherichia coli BL21 (DE3) by fluorescence polarization assay
Method in brief: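 His-tagged protein expressed in BL21(DE3), Ni-column purified. STAT3 150 nM incubated with serial inhibitor concentrations 60 min at 30 °C in 50 mM NaCl, 10 mM HEPES, 1 mM EDTA, 0.1% NP-40; 15 min equilibration at room temperature; 10 nM final probe added, 30 min room temperature, then FP read.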

[2] = target: T1, Signal transducer and activator of transcription 3; assay: Inhibition of STAT3 dimerization in mouse NIH3T3 cells expressing v-Src assessed as disruption of STAT3-STAT3: DNA complexation in nucleus after 30 mins by electrophoretic mobility shift assay; assay type: cell-based
Method in brief: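 Nuclear extracts from NIH3T3/v-Src (constitutively active STAT3), equal total protein, pre-incubated 30 min at room temperature with increasing compound concentrations, then with radiolabelled hSIE probe; EMSA with densitometry quantification.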

[3] = target: Signal transducer and activator of transcription 3 (Mus musculus) (UniProt P42227); assay: Inhibition of STAT3 dimerization in v-Src transformed mouse NIH3T3 cells assessed as suppression of STAT3-DNA binding activity in nucleus at 100 uM after 24 hrs by electrophoretic mobility shift assay; assay type: cell-based
Method in brief: (§1)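 NIH3T3/v-Src cells treated with 100 μM compound for 6 or 24 h; nuclear extracts then tested for STAT3 DNA binding in vitro with radiolabelled hSIE probe by EMSA.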

[4] = target: Signal transducer and activator of transcription 3 (Mus musculus) (UniProt P42227); assay: Inhibition of STAT3 dimerization in v-Src transformed mouse NIH3T3 cells assessed as suppression of STAT3-DNA binding activity in nucleus at 100 uM after 6 hrs by electrophoretic mobility shift assay; assay type: cell-based; method in brief: as §1
[5] = Metabolic stability in human Caco2 cells at 10 uM at pH 7.4 after 90 mins by LC/MS analysis; assay type: ADME, cell-based; details: Caco-2 cells, read-out: Stability
Method in brief: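 Caco-2 monolayers grown on PET membrane inserts (1.0 µm pore) at 75,000 cells/cm² and used on day 25, fully polarized and differentiated. Compound at 10 μM final, non-gradient pH 7.4/7.4, 90 min. Samples analysed by narrow-window mass-extraction LC/QTof-MS for parent-compound peak areas. Percent recovered or transported calculated relative to the initial dosing concentration.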

Caco-2 = assay: Apparent permeability across apical to basolateral side in human Caco2 cells at 10 uM at pH 7.4 after 90 mins by LC/MS analysis; assay type: ADME, cell-based; details: caco-2, pH 7.4, […]
[6] = target: T1, Signal transducer and activator of transcription 3; assay: Inhibition of mouse recombinant SH2 domain of His-tagged full-length STAT3 by surface plasmon resonance assay
Method in brief: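 Purified STAT3 captured on a HisCap sensor chip by injecting 50 μg/ml protein; inhibitors at various concentrations in 1X PBS, 0.5% DMSO running buffer passed over chip; association and dissociation rate constants recorded, their ratio taken as KD.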

NIH3T3 = assay: Antiproliferative activity against mouse NIH/3T3 cells assessed as suppression of cell viability at 50 uM after 24 hrs by CyQuant cell viability assay; assay type: functional
HL-60 = assay: Antiproliferative activity against human HL60 cells assessed as suppression of cell viability after 24 hrs by CyQuant cell viability assay; assay type: functional, cell-based; details: HL-60, 24 h
Method in brief: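 Cells incubated 24 h with a range of inhibitor concentrations; HL-60 cells (no aberrant STAT3 signalling) run as control alongside DU145, Panc-1, NIH3T3/vSrc and breast cancer lines. Viability/growth read by CyQuant assay.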

[7] = target: T2, Signal transducer and activator of transcription 1 (Mus musculus, UniProt P42225); assay: Displacement of 5-carboxyfluorescein-GpYDKPHVL-NH2 from mouse recombinant His-tagged STAT1-SH2 domain expressed in Escherichia coli BL21 (DE3) by fluorescence polarization assay
T2 sequence (P42225 whole entry): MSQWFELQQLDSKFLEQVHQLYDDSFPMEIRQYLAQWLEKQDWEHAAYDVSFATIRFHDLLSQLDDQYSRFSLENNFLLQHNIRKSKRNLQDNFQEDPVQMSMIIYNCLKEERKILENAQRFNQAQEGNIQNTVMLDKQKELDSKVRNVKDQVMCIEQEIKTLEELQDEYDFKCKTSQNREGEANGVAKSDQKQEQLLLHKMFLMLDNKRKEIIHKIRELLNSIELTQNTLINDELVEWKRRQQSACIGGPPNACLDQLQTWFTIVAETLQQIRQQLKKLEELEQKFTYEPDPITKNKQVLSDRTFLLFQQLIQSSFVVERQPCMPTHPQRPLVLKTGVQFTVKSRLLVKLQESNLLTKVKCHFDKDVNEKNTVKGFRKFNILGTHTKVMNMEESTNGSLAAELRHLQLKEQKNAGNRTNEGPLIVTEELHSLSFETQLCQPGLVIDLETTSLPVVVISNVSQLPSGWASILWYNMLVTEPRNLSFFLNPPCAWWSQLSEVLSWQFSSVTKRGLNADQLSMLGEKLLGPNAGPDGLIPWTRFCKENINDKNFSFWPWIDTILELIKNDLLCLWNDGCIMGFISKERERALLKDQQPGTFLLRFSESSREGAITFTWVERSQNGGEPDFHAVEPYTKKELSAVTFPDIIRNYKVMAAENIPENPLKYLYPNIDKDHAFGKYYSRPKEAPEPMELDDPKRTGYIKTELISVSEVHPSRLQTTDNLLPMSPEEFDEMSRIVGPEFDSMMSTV
Method in brief: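 His-tagged protein expressed in BL21(DE3), Ni-column purified. STAT1 80 nM incubated with serial inhibitor concentrations 60 min at 30 °C in 50 mM NaCl, 10 mM HEPES, 1 mM EDTA, 0.1% NP-40; 15 min equilibration at room temperature; 10 nM final probe added, 30 min room temperature, then FP read.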

PANC-1 = assay: Antiproliferative activity against human PANC1 cells assessed as suppression of cell viability at 50 uM after 24 hrs by CyQuant cell viability assay; assay type: functional
Method in brief: (§2)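 Cancer cells (human breast MDA-MB-231, pancreatic Panc-1, prostate DU-145) treated with a range of inhibitor concentrations, 30–50 μM, for 24 h. Growth and viability read by CyQuant cell proliferation/viability assay.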

DU-145 = assay: Antiproliferative activity against human DU145 cells assessed as suppression of cell viability at 50 uM after 24 hrs by CyQuant cell viability assay; assay type: functional; method in brief: as §2
MDA-MB-468 (human) = assay: Antiproliferative activity against human MDA-MB-468 cells assessed as suppression of cell viability at 50 uM after 24 hrs by CyQuant cell viability assay

Sequence of Signal transducer and activator of transcription 3 (Mus musculus) (P42227 whole entry): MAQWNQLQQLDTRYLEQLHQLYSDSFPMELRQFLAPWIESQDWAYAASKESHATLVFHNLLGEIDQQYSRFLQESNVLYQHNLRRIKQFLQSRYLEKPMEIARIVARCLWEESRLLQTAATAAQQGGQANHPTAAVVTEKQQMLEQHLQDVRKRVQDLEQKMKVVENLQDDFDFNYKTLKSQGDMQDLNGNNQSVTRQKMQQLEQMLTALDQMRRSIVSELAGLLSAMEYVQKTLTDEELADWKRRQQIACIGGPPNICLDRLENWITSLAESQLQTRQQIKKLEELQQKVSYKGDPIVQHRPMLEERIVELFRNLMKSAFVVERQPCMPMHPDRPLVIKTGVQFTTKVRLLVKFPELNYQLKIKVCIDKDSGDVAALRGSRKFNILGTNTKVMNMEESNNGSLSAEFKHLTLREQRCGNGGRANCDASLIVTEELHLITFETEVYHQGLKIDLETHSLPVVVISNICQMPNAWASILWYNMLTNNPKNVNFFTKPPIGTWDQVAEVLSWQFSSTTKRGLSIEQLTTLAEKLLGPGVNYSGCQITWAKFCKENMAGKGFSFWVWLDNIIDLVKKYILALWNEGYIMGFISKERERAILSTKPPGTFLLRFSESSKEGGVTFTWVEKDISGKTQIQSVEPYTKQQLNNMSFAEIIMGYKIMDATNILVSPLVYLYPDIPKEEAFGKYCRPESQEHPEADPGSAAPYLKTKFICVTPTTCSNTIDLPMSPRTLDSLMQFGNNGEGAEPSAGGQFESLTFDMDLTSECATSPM
T1 sequence (P42227 whole entry, the tested form may be a part): as the sequence (P42227 whole entry) above

SMILES | Ki [1] | IC50 [2] | other results
COC(=O)c1cccc(-c2cc(NC(=O)[C@H](CC(C)C)NC(=O)[C@H](Cc3ccc(OP(=O)(O)O)cc3)NC(=O)c3ccc(C#N)cc3)cc(C(=O)NCc3ccccc3)c2)c1 | 23 µM | 66 µM | 
CC(C)C[C@H](NC(=O)[C@H](Cc1ccc(O)cc1)NC(=O)c1ccc(C#N)cc1)C(=O)Nc1ccc(C(=O)NCc2ccccc2)c(-c2ccc(C(N)=O)cc2)c1 |  | 103 µM | Activity [3]: Active; Activity [4]: Active; remaining at […], 10 µM [5]: 52%; Papp (Caco-2): > 0.5 ×10⁻⁶ cm/s; Kd [6]: 12 µM
CC(C)C[C@H](NC(=O)[C@H](Cc1ccc(OP(=O)(O)O)cc1)NC(=O)c1ccc(C#N)cc1)C(=O)Nc1cc(C(=O)NCc2ccccc2)cc(-c2cccc(C#N)c2)c1 | 18 µM | 92 µM | 
COC(=O)c1ccc(-c2cc(NC(=O)[C@H](CC(C)C)NC(=O)[C@H](Cc3ccc(OP(=O)(O)O)cc3)NC(=O)c3ccc(C#N)cc3)ccc2C(=O)NCc2ccccc2)cc1 | 26 µM | > 200 µM | 
COC(=O)c1cccc(-c2cc(NC(=O)[C@H](CC(C)C)NC(=O)[C@H](Cc3ccc(OP(=O)(O)O)cc3)NC(=O)c3ccc(C#N)cc3)ccc2C(=O)NCc2ccccc2)c1 | 10 µM | 40 µM | 
CC(C)C[C@H](NC(=O)[C@H](Cc1ccc(O)cc1)NC(=O)c1ccc(C#N)cc1)C(=O)Nc1cc(C(=O)NCc2ccccc2)cc(-c2ccc(C(N)=O)cc2)c1 |  | 190 µM | Activity [3]: inactive; Activity [4]: inactive; remaining at […], 10 µM [5]: 36%; Papp (Caco-2): > 0.5 ×10⁻⁶ cm/s; Kd [6]: 17 µM
CC(C)C[C@H](NC(=O)[C@H](Cc1ccc(OP(=O)(O)O)cc1)NC(=O)c1ccc(C#N)cc1)C(=O)Nc1cc(C(=O)NCc2ccccc2)cc(-c2ccc(C#N)cc2)c1 | 36 µM | 60 µM | 
COC(=O)c1ccc(-c2cc(NC(=O)[C@H](CC(C)C)NC(=O)[C@H](Cc3ccc(OP(=O)(O)O)cc3)NC(=O)c3ccc(C#N)cc3)cc(C(=O)NCc3ccccc3)c2)cc1 | 25 µM | 112 µM | 
CC(C)C[C@H](NC(=O)[C@H](Cc1ccc(OP(=O)(O)O)cc1)NC(=O)c1ccc(C#N)cc1)C(=O)Nc1ccc(C(=O)NCc2ccccc2)c(-c2cccc(C#N)c2)c1 | 13 µM | 64 µM | 
CC(C)C[C@H](NC(=O)[C@H](Cc1ccc(OP(=O)(O)O)cc1)NC(=O)c1ccc(C#N)cc1)C(=O)Nc1ccc(C(=O)NCc2ccccc2)c(-c2ccc(C(N)=O)cc2)c1 | 5 µM | 73.1 µM | Activity (NIH3T3): 50%; IC50 (HL-60): > 200 µM; Activity [3]: Active; inhibition [4]: > 80%; Ki [7]: 6.3 µM; Papp (Caco-2): < 0.5 ×10⁻⁶ cm/s; Kd [6]: 0.9 µM; Activity (PANC-1): 50%; Activity (DU-145): 50%; Activity (MDA-MB-468 (human)): 50%
CC(C)C[C@H](NC(=O)[C@H](Cc1ccc(OP(=O)(O)O)cc1)NC(=O)c1ccc(C#N)cc1)C(=O)Nc1ccc(C(=O)NCc2ccccc2)c(-c2ccc(C#N)cc2)c1 | 11 µM | 33 µM | 
CC(C)C[C@H](NC(=O)[C@H](Cc1ccc(OP(=O)(O)O)cc1)NC(=O)c1ccc(C#N)cc1)C(=O)Nc1ccc(C(=O)NCc2ccccc2)c(-c2cccc(C(N)=O)c2)c1 | 15 µM | 62 µM | 
CC(C)C[C@H](NC(=O)[C@H](Cc1ccc(OP(=O)(O)O)cc1)NC(=O)c1ccc(C#N)cc1)C(=O)Nc1cc(C(=O)NCc2ccccc2)cc(-c2cccc(C(N)=O)c2)c1 | 38 µM | 188 µM | 
CC(C)C[C@H](NC(=O)[C@H](Cc1ccc(OP(=O)(O)O)cc1)NC(=O)c1ccc(C#N)cc1)C(=O)Nc1cc(C(=O)NCc2ccccc2)cc(-c2ccc(C(N)=O)cc2)c1 | 9 µM | 5 µM | Activity [3]: Active; inhibition [4]: 50%; Ki [7]: 16.5 µM; Kd [6]: 0.205 µM
